Measurements published in ChEMBL document CHEMBL4339193, “Phenotypic Screening-Based Identification of 3,4-Disubstituted Piperidine Derivatives as Macrophage M2 Polarization Modulators: An Opportunity for Treating Multiple Sclerosis” (J Med Chem, 2019).
Calls of active or inactive are those of the source. No cut-off for these calls is given here.

Legend:
[1] = Tmax in Sprague-Dawley rat at 50 mg/kg, po administered as single dose via gavage by LC/MS analysis; type: ADME, organism-based; conditions: in vivo
In short: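 Single dose given to rats. Venous blood (100 µL) drawn at 0, 0.5, 1, 2, 4, 8 and 12 h. Plasma separated by centrifugation and stored at -20 °C, then compound measured by LC/MS. Cmax, Tmax, t1/2 and AUC derived from the concentration-time data.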

Mus musculus [2] = experiment: (§1) Antiinflammatory activity in C57BL/6J mouse model of MOG (35 to 55 residues)/pertussis toxin/complete Freund's adjuvant-induced experimental allergic encephalomyelitis assessed as effect on dendritic cell population in spleen by measuring change in CD11c level at 200 mg/kg, ig administered daily starting from 7 days post-immunization measured after 13 to 19 days post-immunization by flow cytometry analysis; type: functional, organism-based
In short: (§2)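 MOG35-55/CFA EAE mice were dosed daily in saline from day 7 and sampled between days 13 and 19. Spleens and dLNs were mechanically dissociated to single cells. CNS cells came from collagenase IV digestion and a 70%/30% Percoll gradient. Cells were surface-stained with fluorochrome antibodies, including CD4, CD11b, CD11c and MHC-II, and analysed by flow cytometry.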

Mus musculus [3] = experiment: Inhibition of M1 polarization in C57BL/6J mouse model of MOG (35 to 55 residues)/pertussis toxin/complete Freund's adjuvant-induced experimental allergic encephalomyelitis assessed as CD86 level in CNS at 200 mg/kg, ig administered daily starting from 7 days post-immunization measured after 13 to 19 days post-immunization by flow cytometry analysis (reference value: 26.3%); type: functional; parameters: scale not given: the % may be the effect or the level left
In short: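 MOG35-55/CFA EAE mice were dosed daily in saline from day 7 and sampled between days 13 and 19. Cells came from spleen and dLN by mechanical dissociation and from CNS by collagenase IV/Percoll. They were stained for F4/80 with CD206 (M2) or CD86 (M1), and each was read by flow cytometry as a percentage of total F4/80+ macrophages.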

Mus musculus [4] = experiment: as §1, with “TH17” for “effect on dendritic”, “spinal cord” for “spleen”, “IL17” for “change in CD11c”, “14” for “13”, “21” for “19”, “analysis (reference value: 7.7%)” for “analysis”; type: functional
In short: (§3)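 EAE induced with MOG35-55 (2 mg/ml in PBS) emulsified in CFA containing 4 mg/ml heat-killed M. tuberculosis H37Ra, injected s.c. into the neck and both hindlegs. Drug in saline daily from day 7. Between days 13 and 19, CNS mononuclear cells were taken by collagenase IV digestion and a 70%/30% Percoll gradient. Cells were restimulated 5 h with brefeldin A 2 µg/ml, PMA 0.1 µg/ml and ionomycin 0.5 µg/ml, stained for surface CD4, fixed and permeabilised, then stained intracellularly for IFN-γ/IL-17A. Analysed by flow cytometry; n=4 mice per group.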

Mus musculus [5] = experiment: as §1, with “TH1” for “effect on dendritic”, “spinal cord” for “spleen”, “IFNgamma” for “change in CD11c”, “14” for “13”, “21” for “19”, “analysis (reference value: 22.3%)” for “analysis”; type: functional; in short: as §3
Mus musculus [6] = experiment: Antiinflammatory activity in C57BL/6J mouse model of MOG (35 to 55 residues)/pertussis toxin/complete Freund's adjuvant-induced experimental allergic encephalomyelitis assessed as reduction in demyelination in spinal cord at 200 mg/kg, ig administered daily starting from 7 days post-immunization measured after 14 days post-immunization by LFB staining based microscopic analysis; type: functional, organism-based
In short: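 EAE mice dosed daily in saline from day 7 were perfused with PBS and fixed in 4% PFA on day 14; spinal cords were taken. For LFB, frozen OCT sections sat 3 h in 0.1% Luxol Fast Blue at 56-60°C, were differentiated in 0.05% lithium carbonate for 10-12 s, cleared in 70% ethanol, dehydrated and mounted. For H&E, paraffin sections were stained to assess inflammation.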

BMDM [7] = experiment: Inhibition of LPS-induced M1 polarization in C57BL/6J mouse BMDM cells assessed as down regulation of CD86 expression at 300 nM measured after 24 hrs by FACS analysis; type: functional, cell-based
In short: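 BMDMs pretreated with 50 ng/ml LPS for 24 h, then given compound (300 nM, or a range of concentrations) for 24 h. Stained for F4/80 and CD86; % CD86+F4/80+ cells read by flow cytometry. Mean ± SEM, at least three independent experiments.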

BMDM [8] = experiment: Modulation of M1 polarization in C57BL/6J mouse BMDM cells assessed as up regulation of TNFalpha expression at 300 nM measured after 4 to 24 hrs by Western blot analysis; type: cell-based; conditions: 0.3 µM
In short: (§4)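 BMDMs lysed in pH 7.6 buffer with 1% Triton X-100, phosphatase inhibitor and 1 mM PMSF. Proteins separated by SDS-PAGE, blotted to PVDF and probed with anti-Arg-1, anti-Ym1 or anti-TNF-α, then ECL detection; GAPDH as loading control.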

BMDM [9] = experiment: Modulation of M2 polarization in C57BL/6J mouse BMDM cells assessed as up regulation of Arg1 expression at 300 nM measured after 4 to 24 hrs by Western blot analysis; type: functional, cell-based; in short: as §4
BMDM [10] = experiment: Modulation of M2 polarization in C57BL/6J mouse BMDM cells assessed as up regulation of Fizz1 mRNA expression at 300 nM measured after 24 hrs by qRT-PCR analysis; type: functional, cell-based
In short: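 BMDMs treated 24 h with 300 nM compound at 37 °C, 5% CO2. Trizol RNA extraction, then qRT-PCR for Arg1, Mrc1 and Fizz1 mRNA. Mean ± SEM.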

[11] = Toxicity in ICR mouse assessed as adverse effect at 400 mg/kg, ig administered daily for 14 days; type: organism-based; conditions: in vivo, po, 336 h
In short: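 Repeated-dose study in healthy mice over 14 days. Read-outs were body weight change, serum parameters, and organ-to-body and organ-to-brain weight ratios.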

BMDM [12] = experiment: Modulation of M2 polarization in C57BL/6J mouse BMDM cells assessed as up regulation of CD206 expression measured after 24 hrs by FACS analysis; type: functional, cell-based
In short: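 BMDMs exposed to compound (300 nM, or a range of concentrations) for 24 h. Stained for F4/80 and CD206; % CD206+F4/80+ cells read by flow cytometry. Mean ± SEM, at least three independent experiments.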

RAW264.7 = experiment: Inhibition of M1 polarization in mouse RAW264.7 cells assessed as down regulation of TNFRSF10C mRNA expression at 300 nM measured after 24 hrs by qRT-PCR analysis; type: functional, cell-based
[13] = Ratio of AUC (0 to t) to AUC (0 to infinity) in Sprague-Dawley rat at 50 mg/kg, po administered as single dose via gavage; type: ADME, organism-based; conditions: in vivo
[14] = AUC (0 to t) in Sprague-Dawley rat at 50 mg/kg, po administered as single dose via gavage by LC/MS analysis; type: ADME, organism-based; conditions: in vivo
In short: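 Single dose in rats; venous blood (100 µL) drawn at 0, 0.5, 1, 2, 4, 8 and 12 h, plasma separated by centrifugation and held at -20 °C. Compound measured by LC/MS; Cmax, Tmax, t1/2 and AUC derived from the concentration–time data.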

Mus musculus [15] = experiment: as §1, with “Treg” for “dendritic”, “draining lymph nodes” for “spleen”, “CD4” for “CD11c”; type: functional, organism-based; in short: as §2

With `Cl.Cn1ncc(Cl)c1-c1ccc(C(=O)N[C@@H]2CNCC[C@H]2c2cccc(F)c2)cc1` the Tmax [1] was 3.25 h, the Activity (Mus musculus [2]) was “inactive” and the Activity (Mus musculus [3]) was 16.6%. For the same compound, the Activity (Mus musculus [4]) was 4.5%, the Activity (Mus musculus [5]) was 11.4% and the Activity (Mus musculus [6]) was “Active”. The inhibition (BMDM [7]) was “Active”, the Activity (BMDM [8]) was “Non-Toxic” and the Activity (BMDM [9]) was “Active”. The Activity (BMDM [10]) was “Active”, the Activity [11] was “Non-Toxic” and the Activity (BMDM [12]) was “Dose-dependent effect”. For the same compound, the inhibition (RAW264.7) was “Active”, the “Ratio AUC” value [13] was 98.425% and the AUC(0-t) [14] was 4670 ng·h/mL. For the same compound, the Activity (Mus musculus [15]) was “inactive”.
